The values below come from ChEMBL document CHEMBL4715919 (Bioorg Med Chem, 2021).

The target in data set [1] is T1, Sodium/glucose cotransporter 2 (Homo sapiens, UniProt P31639).
T1 sequence (P31639 whole entry): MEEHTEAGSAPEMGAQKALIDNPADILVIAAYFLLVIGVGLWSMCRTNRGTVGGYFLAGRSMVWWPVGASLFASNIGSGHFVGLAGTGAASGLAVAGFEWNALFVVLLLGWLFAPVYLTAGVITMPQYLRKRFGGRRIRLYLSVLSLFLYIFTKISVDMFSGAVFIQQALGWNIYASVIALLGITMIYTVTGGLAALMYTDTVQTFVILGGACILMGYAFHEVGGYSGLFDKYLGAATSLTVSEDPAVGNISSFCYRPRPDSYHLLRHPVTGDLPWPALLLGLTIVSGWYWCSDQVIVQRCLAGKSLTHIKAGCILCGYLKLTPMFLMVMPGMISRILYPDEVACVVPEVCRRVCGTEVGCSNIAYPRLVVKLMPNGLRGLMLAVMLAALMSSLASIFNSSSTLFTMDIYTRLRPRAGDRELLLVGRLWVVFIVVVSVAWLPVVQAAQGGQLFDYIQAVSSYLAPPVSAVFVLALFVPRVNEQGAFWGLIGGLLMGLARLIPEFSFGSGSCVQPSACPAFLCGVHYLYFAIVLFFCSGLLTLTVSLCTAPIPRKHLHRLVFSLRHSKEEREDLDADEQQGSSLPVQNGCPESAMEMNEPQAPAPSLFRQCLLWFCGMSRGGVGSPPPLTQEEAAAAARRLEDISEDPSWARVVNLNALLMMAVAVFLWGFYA
The experiment in a line: Inhibition of human SGLT2 expressed in COS7 cells assessed as reduction in [14C]-AMG uptake. Type of data set: cell-based. The essentials:
(§1)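 Human SGLT2 expression plasmid transfected into COS-7 cells. Uptake of [¹⁴C]-α-methyl-D-glucopyranoside (AMG) measured with 0.3 mM AMG in uptake buffer. […] Mean ± SEM of at least three independent experiments.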

Data set [2] can be described thus: Apparent permeability of compound in human Caco-2 cells by LC-MS/MS analysis. Type of data set: ADME, cell-based. Summed up:
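Caco-2 cells seeded at 1.0 × 10⁵ cells/well on polycarbonate inserts (0.3 cm², 1 μm pores). After 60 min at 37 °C in 5% CO₂, buffer sampled from the opposite side. Compound measured by LC-MS/MS. Papp in 10^-6 cm/s.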
On the technique in general: Passage across Caco-2 layers is used to estimate intestinal permeability.

The nature of data set [3]: Oral bioavailability in rat assessed as ratio of AUC at 3 mg/kg up to 360 mins by LC-MS/MS analysis. Type of data set: ADME, organism-based. The settings on record: in vivo. The essentials:
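Rat oral dosing at 3 mg/kg in 0.5% methyl cellulose, with iv dosing at 1 mg/kg in 20% DMA/80% saline. Jugular blood sampled from 5 to 360 min, plasma quantified by LC-MS/MS. F is the ratio of oral AUC to iv AUC. For the ester prodrug, AUC of the parent glucoside after prodrug dosing is compared with iv parent.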

The nature of data set [4]: Intrinsic clearance in rat intestinal S9 fraction at 10 uM up to 60 min in presence of NADPH by LC-MS/MS analysis.
Data set [5] can be described thus: Intrinsic clearance in human liver microsomes at 30 uM up to 60 mins by LC-MS/MS analysis. Type of data set: ADME, Microsome. To be noted: read-out: CLH. The essentials:
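Compound at 30 μM incubated at 37 °C with human liver microsomes (1 mg/mL protein) in 100 mmol/L phosphate pH 7.4 with 10 mM MgCl₂ and 1 mg/mL NADPH. Sampled at 0, 15, 30 and 60 min, quenched with ice-cold acetonitrile, centrifuged. Parent measured by LC-MS/MS. t1/2 and CLint derived from remaining compound.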
In general terms: Liver microsomes are vesicles of endoplasmic reticulum, rich in cytochrome P450 enzymes.

Data set [6] concerns the target T1, Sodium/glucose cotransporter 2. The experiment in a line: Inhibition of human SGLT2 expressed in COS7 cells. The format is cell-based. Summed up:
as §1

Data set [7] is described as follows: AUC(0 to t) in rat at 3 mg/kg, po up to 360 mins by LC-MS/MS analysis. Type of data set: ADME, organism-based. Further details: route oral, dose 3 mg/kg, time <=360. To be noted: in vivo. The essentials:
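Rats dosed once orally at 3 mg/kg (5 mL/kg) as a suspension in 0.5 w/v% methyl cellulose 400. Jugular vein blood drawn at 5, 10, 15, 30, 60, 120, 240 and 360 min. Plasma levels measured by LC-MS/MS. AUC taken to the last observation point. Mean ± SD.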

As usually defined, the IC50 is the concentration at which inhibition is half-maximal. For `Cc1[nH]nc(O[C@@H]2O[C@H](CO)[C@@H](O)[C@H](O)[C@H]2O)c1Cc1ccc(C(C)C)cc1`, the IC50 in data set [1] came to 0.0162 µM. With `CCOc1ccc(Cc2c(O[C@@H]3O[C@H](CO)[C@@H](O)[C@H](O)[C@H]3O)n[nH]c2C)cc1`, the IC50 in data set [1] came to 0.0108 µM. Still for that read-out and setting: the result for `CCCc1ccc(Cc2c(O[C@@H]3O[C@H](CO)[C@@H](O)[C@H](O)[C@H]3O)n[nH]c2C)cc1` reads 0.0088 µM; that for `Cc1[nH]nc(O[C@@H]2O[C@H](CO)[C@@H](O)[C@H](O)[C@H]2O)c1Cc1ccccc1`, 0.181 µM. Usually Papp stands for a coefficient for how fast a substance crosses the barrier. Broadly, the bioavailability is dose-corrected exposure relative to a reference, in per cent. As to `CCOC(=O)OC[C@H]1O[C@@H](Oc2nn(C(C)C)c(C)c2Cc2ccc(OC(C)C)cc2)[C@H](O)[C@@H](O)[C@@H]1O` [REMOGLIFLOZIN ETABONATE], the Papp in data set [2] worked out at 4.29 ×10⁻⁶ cm/s. Besides, in data set [3], the bioavailability is 5.79%. Moreover, the microsomal CLint at 10 µM in data set [4] is 3.4 µL/min/mg. The IC50 in data set [1] was found to be 2.53 µM.

Consider `CCc1ccc(Cc2c(O[C@@H]3O[C@H](CO)[C@@H](O)[C@H](O)[C@H]3O)n[nH]c2C)cc1`, for which the IC50 in data set [1] amounted to 0.0039 µM.

With `CCCn1nc(O[C@@H]2O[C@H](CO)[C@@H](O)[C@H](O)[C@H]2O)c(Cc2ccc(OC(C)C)cc2)c1C`, in data set [5], the microsomal CLint at 30 µM is 6.75 µL/min/mg. In addition, in data set [1], the IC50 is 0.0661 µM. On to `Cc1ccc(Cc2c(O[C@@H]3O[C@H](CO)[C@@H](O)[C@H](O)[C@H]3O)n[nH]c2C)cc1`, for which the IC50 in data set [1] worked out at 0.0122 µM.

`CSc1ccc(Cc2c(C(F)(F)F)n[nH]c2O)cc1` showed an IC50 in data set [6] of more than 1000 µM. With `Cc1ccccc1Cc1c(O[C@@H]2O[C@H](CO)[C@@H](O)[C@H](O)[C@H]2O)n[nH]c1C`, the IC50 in data set [1] came out at 0.914 µM. `Cc1c(Cc2ccc(OC(C)C)cc2)c(O[C@@H]2O[C@H](CO)[C@@H](O)[C@H](O)[C@H]2O)nn1C`: in data set [5], the microsomal CLint at 30 µM came to 3.73 µL/min/mg. Also, the IC50 in data set [1] came to 0.11 µM.

One may read the AUC(0-t) as the area under the concentration-time curve up to a stated or last time point. With `Cc1c(Cc2ccc(OC(C)C)cc2)c(O[C@@H]2O[C@H](CO)[C@@H](O)[C@H](O)[C@H]2O)nn1C(C)C` [REMOGLIFLOZIN], the Papp in data set [2] was determined as 3.16 ×10⁻⁶ cm/s. The microsomal CLint at 30 µM in data set [5] amounted to 0.85 µL/min/mg. For the same molecule, the bioavailability in data set [3] came to 3.23%. The microsomal CLint at 10 µM in data set [4] amounted to 3.9 µL/min/mg. In addition, the AUC(0-t) at 6 h in data set [7] is 27.9 ng·h/mL. Moreover, the IC50 in data set [1] is 0.0184 µM. Regarding `Cc1cccc(Cc2c(O[C@@H]3O[C@H](CO)[C@@H](O)[C@H](O)[C@H]3O)n[nH]c2C)c1`, the IC50 in data set [1] was 0.757 µM. Turning to `CSc1ccc(Cc2c(O[C@@H]3O[C@H](CO)[C@@H](O)[C@H](O)[C@H]3O)n[nH]c2C(F)(F)F)cc1`, the microsomal CLint at 10 µM in data set [4] was determined as 73.2 µL/min/mg. The IC50 in data set [1] is 0.0163 µM.

In the case of `CCCOc1ccc(Cc2c(O[C@@H]3O[C@H](CO)[C@@H](O)[C@H](O)[C@H]3O)n[nH]c2C)cc1`, in data set [1], the half-inhibitory concentration (IC50) was found to be 0.0154 µM.

With `OC[C@H]1O[C@@H](Oc2n[nH]c3cccc(CCc4ccccc4)c23)[C@H](O)[C@@H](O)[C@@H]1O`, in data set [1], the IC50 was found to be 0.086 µM. In the case of `CSc1ccc(Cc2c(O[C@@H]3O[C@H](CO)[C@@H](O)[C@H](O)[C@H]3O)n[nH]c2C)cc1`, the microsomal CLint at 10 µM in data set [4] turned out to be 3.2 µL/min/mg. The IC50 in data set [1] was 0.0049 µM. Take `CCn1nc(O[C@@H]2O[C@H](CO)[C@@H](O)[C@H](O)[C@H]2O)c(Cc2ccc(OC(C)C)cc2)c1C`: the microsomal CLint at 30 µM in data set [5] came out at 4.15 µL/min/mg. For the same molecule, the IC50 in data set [1] turned out to be 0.0434 µM. Take `Cc1[nH]nc(O[C@@H]2O[C@H](CO)[C@@H](O)[C@H](O)[C@H]2O)c1CCc1ccccc1`: in data set [1], the IC50 came to 5.29 µM.

On to `COc1ccc(Cc2c(O[C@@H]3O[C@H](CO)[C@@H](O)[C@H](O)[C@H]3O)n[nH]c2C)cc1`, for which the IC50 in data set [1] is 0.0123 µM.

For the molecule `Cc1nn(C)c(O[C@@H]2O[C@H](CO)[C@@H](O)[C@H](O)[C@H]2O)c1Cc1ccc(OC(C)C)cc1`, the IC50 in data set [1] was more than 1 µM. Regarding `CSc1ccc(Cc2c(O[C@@H]3O[C@H](CO)[C@@H](O)[C@H](O)[C@H]3O)n[nH]c2C(C)C)cc1`, in data set [4], the microsomal CLint at 10 µM was 4.6 µL/min/mg. Moreover, in data set [1], the IC50 came to 0.154 µM. The like results for `CCc1[nH]nc(O[C@@H]2O[C@H](CO)[C@@H](O)[C@H](O)[C@H]2O)c1Cc1ccc(SC)cc1` were, in that order, 4.8 µL/min/mg and 0.0512 µM. For `Cc1[nH]nc(O[C@@H]2O[C@H](CO)[C@@H](O)[C@H](O)[C@H]2O)c1CCCc1ccccc1`, the IC50 in data set [1] is 3.95 µM. On to `Cc1[nH]nc(O[C@@H]2O[C@H](CO)[C@@H](O)[C@H](O)[C@H]2O)c1Cc1ccc(OC(C)C)cc1`, for which the apparent permeability (Papp) in data set [2] is 1.02 ×10⁻⁶ cm/s. For the same molecule, the microsomal CLint at 30 µM in data set [5] was determined as 1.44 µL/min/mg. Besides, the bioavailability in data set [3] was 0.43%. The microsomal CLint at 10 µM in data set [4] turned out to be 4.1 µL/min/mg. The molecule also gave an AUC(0-t) at 6 h in data set [7] of 6.42 ng·h/mL. Besides, in data set [1], the IC50 came to 0.01 µM.
